Read-outs that look alike come from different tables or passages of the source. Marks after values point to notes of the source that are not given here.
Legend:
human ABCB1 = details: ref Weidner et al., 2015; cited from earlier work
[1] = mice, 1 h after i.v. 10 mg/kg; ref Zhang et al., 2011; cited from earlier work
[2] = plasma concentration after i.v. administration; format: in vivo, mice; details: mouse, iv, 10 mg/kg
[3] = tolerability of co-injected pharmacologic dose of unlabeled Ko143; format: in vivo; details: wild-type mice, 10 mg/kg i.v. co-injected with radiotracer
Abcb1a/b [4] = biological target: T1, Abcb1a/b (Mus musculus, UniProt P21447); details: Abcb1a/b^(-/-) and Abcb1a/b^(-/-)Abcg2^(-/-) mice; ref Liu et al., 2012; cited from earlier work
[5] = rat plasma; ref Liu et al., 2014; cited from earlier work
[6] = radio-TLC analysis of radiolabeled metabolites in tissues and fluids; format: in vivo, mice; details: 20 min after i.v. injection
Summary of the method: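 Female FVB wild-type and Abcb1a/b(-/-)Abcg2(-/-) mice, 7–8 weeks old, under isoflurane, given radiotracer i.v. (28.4 ± 4.1 MBq, 0.1 mL). At 20 min, blood was drawn from the retro-orbital sinus and the animals were killed. Plasma, liver, kidneys, brain, bile and urine were collected. Tissues were homogenised, proteins precipitated with acetonitrile, then spun at 12,000 g, 5 min, 4°C. Percent unchanged radiotracer was determined by radio-TLC.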

[7] = format: in vivo, mice
Summary of the method: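 Female FVB wild-type mice under isoflurane had 60-min dynamic PET after tail-vein injection of radiotracer mixed with test compound (10 mg/kg) or its vehicle (4 mL/kg), versus radiotracer alone. Liver and kidney kuptake came from an integration plot over 0.3–3.5 min. kurine and kbile came from 4.5–45 min data, with biliary activity taken as gallbladder + duodenum + intestine. Extraction ratio = kuptake divided by assumed blood flow (liver 1.0, kidney 4.1 mL/min/g).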

Abcg2 = biological target: T2, Abcg2 (Mus musculus, UniProt Q7TMS5); format: in vivo; details: Abcg2^(-/-) and Abcb1a/b^(-/-)Abcg2^(-/-) mice, microdose
T2 sequence (Q7TMS5 1-657): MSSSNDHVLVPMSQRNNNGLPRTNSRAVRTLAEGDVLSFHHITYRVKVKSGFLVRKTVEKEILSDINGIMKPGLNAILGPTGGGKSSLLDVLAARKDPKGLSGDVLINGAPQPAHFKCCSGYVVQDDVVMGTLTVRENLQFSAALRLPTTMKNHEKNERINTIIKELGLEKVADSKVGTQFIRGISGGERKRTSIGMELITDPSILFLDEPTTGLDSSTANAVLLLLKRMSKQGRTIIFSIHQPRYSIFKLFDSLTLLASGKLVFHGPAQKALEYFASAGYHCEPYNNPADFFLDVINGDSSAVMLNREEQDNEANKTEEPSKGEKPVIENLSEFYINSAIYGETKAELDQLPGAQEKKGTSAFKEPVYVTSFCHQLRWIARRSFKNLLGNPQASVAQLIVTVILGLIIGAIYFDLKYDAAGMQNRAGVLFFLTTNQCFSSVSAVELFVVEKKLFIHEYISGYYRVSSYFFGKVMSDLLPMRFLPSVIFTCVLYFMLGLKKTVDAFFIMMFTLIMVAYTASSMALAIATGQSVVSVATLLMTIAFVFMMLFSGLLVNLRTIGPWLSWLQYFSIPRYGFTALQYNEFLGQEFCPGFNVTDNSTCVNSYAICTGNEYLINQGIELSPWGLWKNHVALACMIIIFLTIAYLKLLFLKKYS
Summary of the method: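 Female FVB Abcg2(-/-), Abcb1a/b(-/-)Abcg2(-/-) and wild-type mice, 7–8 weeks old, under isoflurane, had 60-min dynamic PET started with a tail-vein i.v. microdose of radiotracer (26.6 ± 10.5 MBq, 0.1 mL). The kidney-to-urine rate constant kurine was derived from 4.5–45 min data, given as mean ± S.D. Knockouts were compared with wild-type by one-way ANOVA with Tukey's test.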

Abcb1a/b [8] = biological target: T1, Abcb1a/b; format: in vivo; details: wild-type and Abcg2^(-/-) mice, microdose
ABCB1 = details: ref Hugger et al., 2002, cited from earlier work
[9] = wild-type mice, microdose i.v., integration plot 0.3-3.5 min

T1 sequence (P21447 whole entry): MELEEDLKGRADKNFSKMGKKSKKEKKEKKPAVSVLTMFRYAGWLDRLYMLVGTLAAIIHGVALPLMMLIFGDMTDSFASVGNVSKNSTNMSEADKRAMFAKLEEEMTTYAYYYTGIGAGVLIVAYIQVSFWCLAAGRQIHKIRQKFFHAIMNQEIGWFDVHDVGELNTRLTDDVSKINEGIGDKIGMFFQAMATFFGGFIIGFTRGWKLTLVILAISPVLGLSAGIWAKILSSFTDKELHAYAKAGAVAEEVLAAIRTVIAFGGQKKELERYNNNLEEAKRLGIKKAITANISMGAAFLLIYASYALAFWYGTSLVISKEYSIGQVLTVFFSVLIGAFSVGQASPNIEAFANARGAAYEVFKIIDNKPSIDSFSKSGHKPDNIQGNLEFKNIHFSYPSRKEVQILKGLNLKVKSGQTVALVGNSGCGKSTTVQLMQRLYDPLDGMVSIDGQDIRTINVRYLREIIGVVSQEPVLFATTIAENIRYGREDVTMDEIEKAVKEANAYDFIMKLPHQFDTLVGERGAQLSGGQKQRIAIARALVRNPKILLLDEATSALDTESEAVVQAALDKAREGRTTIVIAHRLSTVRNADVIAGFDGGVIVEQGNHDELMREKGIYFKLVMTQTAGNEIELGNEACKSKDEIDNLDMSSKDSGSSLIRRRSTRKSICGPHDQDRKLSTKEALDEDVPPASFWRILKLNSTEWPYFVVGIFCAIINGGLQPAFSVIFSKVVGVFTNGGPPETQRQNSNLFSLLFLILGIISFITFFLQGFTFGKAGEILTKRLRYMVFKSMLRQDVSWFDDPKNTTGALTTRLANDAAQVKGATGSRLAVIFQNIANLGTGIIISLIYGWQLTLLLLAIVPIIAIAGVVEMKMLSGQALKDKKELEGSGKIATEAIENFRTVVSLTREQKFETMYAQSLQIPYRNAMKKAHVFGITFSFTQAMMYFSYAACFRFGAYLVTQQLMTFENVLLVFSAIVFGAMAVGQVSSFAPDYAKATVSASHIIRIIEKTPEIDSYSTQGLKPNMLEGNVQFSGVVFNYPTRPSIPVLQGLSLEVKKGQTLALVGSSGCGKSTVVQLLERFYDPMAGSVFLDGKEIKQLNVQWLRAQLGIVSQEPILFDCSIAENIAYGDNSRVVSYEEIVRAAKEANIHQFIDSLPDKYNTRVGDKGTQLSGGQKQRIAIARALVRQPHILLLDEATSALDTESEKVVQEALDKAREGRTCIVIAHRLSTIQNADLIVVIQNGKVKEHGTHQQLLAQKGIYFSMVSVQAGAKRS

COc1ccc2c3c([nH]c2c1)[C@H](CC(C)C)N1C(=O)[C@H](CCC(=O)OC(C)(C)C)NC(=O)[C@@H]1C3 [Ko143, (3S,6S,12aS)-1,2,3,4,6,7,12,12a-octahydro-9-methoxy-6-(2-methylpropyl)-1,4-dioxopyrazino[1’,2’:1,6]pyrido[3,4-b]indole-3-propanoic acid 1,1-dimethylethyl ester]
effect on human ABCB1 ATPase activity (human ABCB1): stimulated
plasma concentration [1]: 420 nM
concentration at 1 h [2]: 12 nM
tolerability [3]: well tolerated
brain concentrations, fold higher than in Abcg2^(-/-) mice (Abcb1a/b [4]): about 3 fold
unbound fraction in plasma [5]: 0.0293

CC(C)C[C@H]1c2[nH]c3cc(O[11CH3])ccc3c2C[C@H]2C(=O)N[C@@H](CCC(=O)OC(C)(C)C)C(=O)N21 [[^11C]Ko143]
Percentage of unchanged radiotracer, Bile ([6]; Abcb1a/b^(-/-)Abcg2^(-/-) mice): 1.5 ± 1.0%
Percentage of unchanged radiotracer, Brain ([6]; Abcb1a/b^(-/-)Abcg2^(-/-) mice): 73.2 ± 2.4 ^a %
Percentage of unchanged radiotracer, Kidney ([6]; Abcb1a/b^(-/-)Abcg2^(-/-) mice): 21.6 ± 2.0%
Percentage of unchanged radiotracer, Liver ([6]; Abcb1a/b^(-/-)Abcg2^(-/-) mice): 16.0 ± 1.8%
Percentage of unchanged radiotracer, Plasma ([6]; Abcb1a/b^(-/-)Abcg2^(-/-) mice): 34.7 ± 0.4%
Percentage of unchanged radiotracer, Bile ([6]; wild-type mice): 15.2 ± 21.0%
Percentage of unchanged radiotracer, Brain ([6]; wild-type mice): 51.5 ± 13.9%
Percentage of unchanged radiotracer, Kidney ([6]; wild-type mice): 35.6 ± 9.6%
Percentage of unchanged radiotracer, Liver ([6]; wild-type mice): 17.4 ± 2.7%
Percentage of unchanged radiotracer, Plasma ([6]; wild-type mice): 36.0 ± 1.5%
kbile, fold lower than with [^11C]Ko143 alone ([7]; wild-type mice co-injected with Ko143 vehicle): 2.4 fold
kbile, fold lower than with [^11C]Ko143 alone ([7]; wild-type mice co-injected with unlabeled Ko143 (10 mg/kg)): 1.9 fold
kurine ([7]; wild-type mice co-injected with unlabeled Ko143 (10 mg/kg) or Ko143 vehicle): almost decreased to zero
mean kuptake, kidney [7, 9]: 0.262 mL/min/g tissue
mean kuptake, liver [7, 9]: 0.689 mL/min/g tissue
kurine compared with wild-type mice (Abcg2): significantly lower
brain concentration-time curves, fold lower than in Abcb1a/b^(-/-) and Abcb1a/b^(-/-)Abcg2^(-/-) mice (Abcb1a/b [8]): approximately 2 fold

polyethylene glycol 300 [PEG300]
inhibition of ABCB1 activity (ABCB1; 20% v/v, Caco-2 and MDR1-MDCK cell monolayers): almost complete in vitro inhibition

polysorbate 80
inhibition of ABCB1 activity (ABCB1; 0.05% w/v, Caco-2 cells): only partially inhibited

— publication PMC5884419 (European journal of pharmaceutical sciences : official …, 2018)
